Experiments:
[1] = test system: HT-29; assay: Antiproliferative activity against human HT-29 cells after 48 hrs by MTT assay; format: functional, cell-based; details: HT-29, 48 h
Outline: (§1)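 MTT viability read-out; cells cultured in DMEM and exposed to compound for 48 h. IC50 taken as the concentration giving 50% inhibition of tumour cell proliferation.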

[2] = test system: A549; assay: Antiproliferative activity against human A549 cells after 48 hrs by MTT assay; format: functional, cell-based; details: A549, 48 h; outline: as §1
[3] = Inhibition of tubulin polymerization at 30 uM
Outline: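 GTP addition starts the reaction, run protected from light at 37 °C. Polymerization followed as fluorescence increase at 360/420 nm excitation/emission; % inhibition calculated against untreated control.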

[4] = test system: HeLa; assay: Antiproliferative activity against human HeLa cells after 48 hrs by MTT assay; format: functional, cell-based; outline: as §1
[5] = Inhibition of tubulin polymerization at 3 uM
Outline: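 Reaction started by GTP addition and run protected from light at 37 °C. Polymerization followed as fluorescence increase at 360/420 nm excitation/emission. Percent inhibition calculated relative to untreated control.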

SMILES | IC50 [1] [µM] | IC50 [2] [µM] | inhibition [3] [%] | IC50 [4] [µM] | inhibition [5] [%]
Cc1ccc(-c2cn(CC(=O)c3ccccc3)nn2)cc1 | 238 | 292 | 2.8 | > 300 | –
O=C(Cn1cc(-c2ccccc2)nn1)c1ccc(Br)cc1 | > 300 | > 300 | – | > 300 | –
COc1ccc2cc(-c3cn(CC(=O)c4ccccc4)nn3)ccc2c1 | > 300 | > 300 | – | > 300 | –
Cc1ccc(C(=O)Cn2cc(-c3ccccc3)nn2)cc1 | > 300 | > 300 | – | > 300 | –
CCC(C(=O)c1ccccc1)n1cc(-c2ccccc2)nn1 (configuration not stated) | 116 | 26 | 19.3 | 155 | –
O=C(Cn1cc(-c2ccccc2)nn1)c1ccc(Cl)cc1 | > 300 | > 300 | – | > 300 | –
Cc1cc(C)c(-c2cn(CC(=O)c3ccccc3)nn2)cc1C | 190 | 91 | 6.6 | > 300 | –
CCCCCc1ccc(-c2cn(CC(=O)c3ccccc3)nn2)cc1 | > 300 | > 300 | – | > 300 | –
COc1ccc(C(=O)Cn2cc(-c3ccccc3)nn2)cc1 | 49 | > 300 | 14.1 | > 300 | –
CC(C(=O)c1ccccc1)n1cc(-c2ccccc2)nn1 (configuration not stated) | > 300 | > 300 | – | > 300 | –
COc1cc([C@@H]2c3cc4c(cc3[C@H](O)[C@H]3COC(=O)[C@H]23)OCO4)cc(OC)c1OC | – | – | – | – | 58.1
O=C(Cn1cc(CO)nn1)c1ccccc1 | > 300 | > 300 | – | > 300 | –
CCCCCCc1cn(CC(=O)c2ccccc2)nn1 | > 300 | > 300 | – | > 300 | –
COc1cc2c(c(OC)c1OC)-c1ccc(OC)c(=O)cc1[C@@H](NC(C)=O)CC2 [COLCHICINE] | < 1 | < 1 | – | < 1 | 53.8
O=C(Cn1cc(-c2ccsc2)nn1)c1ccccc1 | > 300 | 260 | – | > 300 | –
O=C(Cn1cc(-c2ccccn2)nn1)c1ccccc1 | > 300 | > 300 | – | > 300 | –
O=C(Cn1cc(-c2ccccc2)nn1)c1ccccc1 | > 300 | > 300 | – | > 300 | –
COc1ccc(-c2cn(CC(=O)c3ccccc3)nn2)cc1 | > 300 | 187 | – | > 300 | –

Reference: ChEMBL document CHEMBL1275319, “Synthesis and cytotoxicity evaluation of novel 1,4-disubstituted 1,2,3-triazoles via CuI catalysed 1,3-dipolar cycloaddition” (Eur J Med Chem, 2010)
